Experimental data taken from ChEMBL document CHEMBL4024747, “Design, Synthesis, and Biological Activities of Vibsanin B Derivatives: A New Class of HSP90 C-Terminal Inhibitors” (J Med Chem, 2017).
Activity calls are given as the source filed them. The rule behind the calls is not given here.

How the values were obtained:
[1] = molecular target: Luciferin 4-monooxygenase (Photinus pyralis) (UniProt P08659); assay: Inhibition of firefly luciferase activity using luciferin substrate at 10 uM after 30 mins by luminescence assay
Luciferin 4-monooxygenase (Photinus pyralis), sequence (P08659 whole entry): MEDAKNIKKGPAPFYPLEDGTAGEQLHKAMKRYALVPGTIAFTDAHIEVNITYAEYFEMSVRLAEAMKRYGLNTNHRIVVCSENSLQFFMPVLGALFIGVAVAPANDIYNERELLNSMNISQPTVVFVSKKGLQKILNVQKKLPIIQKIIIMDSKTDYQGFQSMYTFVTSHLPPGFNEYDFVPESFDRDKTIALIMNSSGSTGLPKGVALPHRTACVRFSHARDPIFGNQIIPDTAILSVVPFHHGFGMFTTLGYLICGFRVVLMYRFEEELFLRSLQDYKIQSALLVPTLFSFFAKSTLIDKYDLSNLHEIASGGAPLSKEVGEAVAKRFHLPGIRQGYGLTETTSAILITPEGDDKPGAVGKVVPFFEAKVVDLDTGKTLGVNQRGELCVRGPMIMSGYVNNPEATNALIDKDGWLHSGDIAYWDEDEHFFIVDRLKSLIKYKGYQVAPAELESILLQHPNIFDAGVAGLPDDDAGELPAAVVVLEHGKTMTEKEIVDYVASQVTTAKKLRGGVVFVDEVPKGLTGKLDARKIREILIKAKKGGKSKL

MCF7 = assay: Antiproliferative activity against human MCF7 cells assessed as reduction in cell viability after 48 hrs by MTT assay; type: functional, cell-based; conditions: MCF7, 48 h
Oryctolagus cuniculus = species: Oryctolagus cuniculus; assay: Inhibition of HSP90 in rabbit reticulocyte lysate assessed as decrease in HSP90-dependant refolding of firefly luciferase at 10 uM after 30 mins by luciferase gene based assay
Procedure, shortened: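 Firefly luciferase heat-denatured at 41 °C for 10 min, then added with rabbit reticulocyte lysate to compounds at 10 μM. Renaturation at room temperature for 3 h; luciferin substrate added and luminescence read. Refolding expressed relative to DMSO; novobiocin at 500 μM as reference. Three independent experiments.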

A549 = assay: Antiproliferative activity against human A549 cells assessed as reduction in cell viability after 48 hrs by MTT assay; type: functional, cell-based; conditions: A549, 48 h
HL-60 = assay: Antiproliferative activity against human HL60 cells assessed as reduction in cell viability after 48 hrs by MTT assay; type: functional, cell-based; conditions: HL-60, 48 h
SMMC-7721 = assay: Antiproliferative activity against human SMMC7721 cells assessed as reduction in cell viability after 48 hrs by MTT assay; type: functional, cell-based; conditions: SMMC-7721, 48 h
[2] = Stability of compound in pH 7.4 PBS at 37 degreeC after 12 hrs by HPLC analysis; type: physicochemical; conditions: buffer, pH 7.4, 12 h
Procedure, shortened: (§1)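 Solution stability determined by HPLC after incubation in PBS pH 7.4 at 37 °C for 12 h.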

SW480 = assay: Antiproliferative activity against human SW480 cells assessed as reduction in cell viability after 48 hrs by MTT assay; type: functional, cell-based; conditions: SW480, 48 h
[3] = molecular target: Heat shock protein HSP 90-beta (Homo sapiens) (UniProt P08238); assay: Binding affinity to human recombinant His-tagged HSP90beta-CTD expressed in Escherichia coli BL21(DE3) at 80 uM after 2 hrs in presence of 18-fluro vibsanin B by Western blot analysis
Heat shock protein HSP 90-beta (Homo sapiens), sequence (P08238 whole entry, the tested form may be a part): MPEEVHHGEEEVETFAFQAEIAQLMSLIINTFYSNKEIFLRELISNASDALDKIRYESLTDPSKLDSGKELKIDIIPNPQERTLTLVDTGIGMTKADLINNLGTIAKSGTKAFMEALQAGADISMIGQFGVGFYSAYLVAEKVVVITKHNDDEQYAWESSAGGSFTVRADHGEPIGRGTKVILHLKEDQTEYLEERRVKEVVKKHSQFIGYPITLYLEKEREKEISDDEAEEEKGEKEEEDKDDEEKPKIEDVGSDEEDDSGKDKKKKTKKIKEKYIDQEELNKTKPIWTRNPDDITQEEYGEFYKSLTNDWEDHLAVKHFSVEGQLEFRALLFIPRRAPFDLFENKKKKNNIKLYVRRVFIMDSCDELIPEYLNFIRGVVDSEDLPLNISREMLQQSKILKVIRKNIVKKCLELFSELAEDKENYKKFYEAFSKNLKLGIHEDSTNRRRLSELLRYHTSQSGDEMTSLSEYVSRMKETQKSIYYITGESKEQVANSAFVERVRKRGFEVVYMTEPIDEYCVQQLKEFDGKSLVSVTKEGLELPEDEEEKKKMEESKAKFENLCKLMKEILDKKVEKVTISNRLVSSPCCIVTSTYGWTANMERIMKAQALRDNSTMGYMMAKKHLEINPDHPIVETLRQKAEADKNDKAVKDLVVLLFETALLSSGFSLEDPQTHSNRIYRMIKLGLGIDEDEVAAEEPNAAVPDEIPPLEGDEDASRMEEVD

[4] = molecular target: Heat shock protein HSP 90-beta (Homo sapiens) (UniProt P08238); assay: Binding affinity to human recombinant His-tagged HSP90beta-CTD expressed in Escherichia coli BL21(DE3) at 80 uM after 2 hrs in presence of vibsanin B by Western blot analysis
[5] = molecular target: Heat shock protein HSP 90-beta (Homo sapiens) (UniProt P08238); assay: Binding affinity to human FLAG-tagged HSP90beta C-terminal domain expressed in human 293T cells at 30 uM by Western blot analysis; type: cell-based
Procedure, shortened: (§2)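 Flag-tagged full-length HSP90β and its NTD, MD and CTD constructs expressed by transfection in 293T cells; lysates incubated with 30 μM biotin-ViB, captured on streptavidin-agarose beads, bound protein detected by Western blot.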

[6] = molecular target: Heat shock protein HSP 90-beta (Homo sapiens) (UniProt P08238); assay: Binding affinity to human FLAG-tagged HSP90beta N-terminal domain expressed in human 293T cells at 30 uM by Western blot analysis; type: cell-based; procedure, shortened: as §2
[7] = molecular target: Heat shock protein HSP 90-beta (Homo sapiens) (UniProt P08238); assay: Binding affinity to human FLAG-tagged HSP90beta middle domain expressed in human 293T cells at 30 uM by Western blot analysis; type: cell-based; procedure, shortened: as §2
[8] = molecular target: Heat shock protein HSP 90-beta (Homo sapiens) (UniProt P08238); assay: Binding affinity to human recombinant His-tagged HSP90beta-CTD expressed in Escherichia coli BL21(DE3) at 80 uM after 2 hrs in presence of ViB-4-OH by Western blot analysis
[9] = molecular target: Heat shock protein HSP 90-beta (Homo sapiens) (UniProt P08238); assay: Binding affinity to human recombinant His-tagged HSP90beta-CTD expressed in Escherichia coli BL21(DE3) at 80 uM after 2 hrs by Western blot analysis
[10] = molecular target: Heat shock protein HSP 90-beta (Homo sapiens) (UniProt P08238); assay: Inhibition of recombinant human Biotin-labeled N-terminal His/Avi-tagged HSP90beta C-terminal domain (527 to 724 residues) expressed in Escherichia coli interaction with GST-tagged Cyp40 at 500 uM after 30 mins by Alphascreen assay
Procedure, shortened: (§3)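 AlphaScreen assay: biotin-labelled HSP90β C-terminus (aa 527–724) mixed with GST-Cyp40 and compound (1–100 μM; novobiocin 500 μM) for 30 min at room temperature. Glutathione acceptor beads added for 30 min, then streptavidin donor beads for 10 min. Excitation at 680 nm, emission read at 520–620 nm; percent activity calculated against enzyme and background wells.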

[11] = molecular target: Heat shock protein HSP 90-beta (Homo sapiens) (UniProt P08238); assay: Inhibition of recombinant human Biotin-labeled N-terminal His/Avi-tagged HSP90beta C-terminal domain (527 to 724 residues) expressed in Escherichia coli interaction with GST-tagged Cyp40 at 1 to 100 uM after 30 mins by Alphascreen assay; procedure, shortened: as §3
[12] = Drug degradation in pH 7.4 PBS at 37 degreeC after 12 hrs by HPLC analysis relative to control; procedure, shortened: as §1
HepG2 = assay: Antiproliferative activity against human HepG2 cells assessed as reduction in cell viability after 48 hrs by MTT assay; type: functional, cell-based; conditions: HepG2, 48 h
BT-474 = assay: Antiproliferative activity against human BT474 cells assessed as reduction in cell viability after 48 hrs by MTT assay; type: functional, cell-based; conditions: BT-474, 48 h
[13] = Half life of compound in toluene at 110 degreeC by HPLC analysis; type: physicochemical
Procedure, shortened: (§4)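 Thermostability in toluene at 110 °C or 60 °C followed by HPLC; half-life estimated.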

[14] = Drug metabolism in deionized water assessed as compound decomposition at 100 degreeC after 10 mins by HPLC analysis relative to control; type: physicochemical; conditions: read-out: Drug metabolism
Procedure, shortened: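 Thermostability determined by HPLC after heating in deionized water at 100 °C for 10 min; decomposition recorded in percent.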

Danio rerio = species: Danio rerio; assay: Toxicity in 3 days post fertilized zebrafish embryo assessed as changes in embryonic phenotypes at 4 to 16 uM after 12 hrs; conditions: in vivo
[15] = molecular target: Heat shock protein HSP 90-alpha (Homo sapiens) (UniProt P07900); assay: Inhibition of FITC-geldanamycin binding to human FLAG-tagged HSP90alpha N-terminal domain
[16] = Half life of compound in toluene at 60 degreeC by HPLC analysis; type: physicochemical; procedure, shortened: as §4
[17] = molecular target: Heat shock protein HSP 90-beta (Homo sapiens) (UniProt P08238); assay: Inhibition of FITC-geldanamycin binding to human FLAG-tagged HSP90beta N-terminal domain
[18] = Stability of compound in boiling ethyl alcohol by HPLC analysis; type: physicochemical
HeLa = assay: Antiproliferative activity against human HeLa cells assessed as reduction in cell viability after 48 hrs by MTT assay; type: functional, cell-based
SK-BR-3 = assay: Antiproliferative activity against human SKBR3 cells assessed as reduction in cell viability after 48 hrs by MTT assay; type: functional, cell-based; conditions: SK-BR-3, 48 h
AGS = assay: Antiproliferative activity against human AGS cells assessed as reduction in cell viability after 48 hrs by MTT assay; type: functional, cell-based
Huh-7 = assay: Antiproliferative activity against human HuH7 cells assessed as reduction in cell viability after 48 hrs by MTT assay; type: functional, cell-based; conditions: Huh-7, 48 h
MDA-MB-468 = assay: Antiproliferative activity against human MDA-MB-468 cells assessed as reduction in cell viability after 48 hrs by MTT assay; type: functional, cell-based; conditions: MDA-MB-468, 48 h
BEAS-2B = assay: Cytotoxicity against human BEAS2B cells assessed as reduction in cell viability after 48 hrs by MTT assay; type: cell-based

SMILES | inhibition [1] | IC50 (MCF7) [nM] | inhibition (Oryctolagus cuniculus) | IC50 (A549) [nM] | IC50 (HL-60) [nM] | IC50 (SMMC-7721) [nM] | IC50 (SW480) [nM] | further results
CC(=O)O[C@]1(C)/C=C/C(=O)/C(CO)=C\C[C@](C)(CCC=C(C)C)/C=C/[C@H]1OC(=O)C=C(C)C | inactive | 2320 | < 50% | 3150 | 2370 | 3080 | 2010 | Stability [2]: Stable
CC(C)=CCC[C@]1(C)/C=C/[C@@H](OC(=O)C=C(C)C)[C@](C)(O)/C=C/C(=O)/C(COC(=O)CNCc2cn(CCOCCOCCOC(=O)CCCC[C@@H]3SC[C@@H]4NC(=O)N[C@@H]43)nn2)=C\C1 | – | – | – | – | – | – | – | Activity [3]: inactive; Activity [4]: inactive; Activity [5]: Active; Activity [6]: inactive; Activity [7]: Active; Activity [8]: Active; Activity [9]: Active
C=C1/C=C/C(=O)/C(CO)=C\C[C@](C)(CCC=C(C)C)/C=C/[C@H]1OC(=O)C=C(C)C | inactive | 2750 | Active | 3090 | 2810 | 4300 | 2970 | Stability [2]: Stable
CO[C@@H]1[C@@H](OC(N)=O)[C@@H](O)[C@H](Oc2ccc3c(O)c(NC(=O)c4ccc(O)c(CC=C(C)C)c4)c(=O)oc3c2C)OC1(C)C | – | – | – | – | – | – | – | inhibition [10]: Active; inhibition [11]: Active

The next lines start with results.

inhibition [1] | IC50 (MCF7) [nM] | inhibition (Oryctolagus cuniculus) | IC50 (A549) [nM] | IC50 (HL-60) [nM] | IC50 (SMMC-7721) [nM] | IC50 (SW480) [nM] | SMILES | further results
inactive | 220 | < 50% | 180 | 160 | 140 | 310 | CC(C)=CCC[C@]1(C)/C=C/[C@@H](OC(=O)C=C(C)C)[C@](C)(O)/C=C/C(=O)/C(CN2CCCC2)=C\C1 | –
inactive | 610 | Active | 150 | 160 | 840 | 390 | CC(C)=CCC[C@]1(C)/C=C/[C@@H](OC(=O)C=C(C)C)[C@](C)(O)/C=C/C(=O)/C(CCl)=C\C1 | –
inactive | 2850 | Active | 3460 | 2640 | 3250 | 2650 | CC(C)=CCC[C@]1(C)/C=C/[C@@H](OC(=O)C=C(C)C)[C@](C)(O)/C=C/C(=O)/C(CO)=C\C1 [VIBSANIN B] | Drug degradation [12]: 4.92%; IC50 (HepG2): 19100 nM; IC50 (BT-474): 4550 nM; half-life [13]: 5 min; degraded at 10 min [14]: 2.8%; Activity (Danio rerio): Toxic; inhibition [15]: inactive; half-life [16]: 9 min; inhibition [17]: inactive; Stability [18]: Stable; IC50 (HeLa): 2480 nM; IC50 (SK-BR-3): 9190 nM; IC50 (AGS): 9680 nM
inactive | 240 | Active | 140 to 620 | 140 to 620 | 140 to 620 | 140 to 620 | CC(C)=CCC[C@]1(C)/C=C/[C@@H](OC(=O)C=C(C)C)[C@](C)(O)/C=C/C(=O)/C(CF)=C\C1 | IC50 (HepG2): 860 nM; IC50 (BT-474): 940 nM; Activity (Danio rerio): Toxic; IC50 (Huh-7): 540 nM; IC50 (HeLa): 880 nM; IC50 (MDA-MB-468): 310 nM; IC50 (SK-BR-3): 330 nM; IC50 (AGS): 740 nM; IC50 (BEAS-2B): 770 nM
